One may read the Kd as the equilibrium constant for the complex coming apart.

In ChEMBL document CHEMBL4480452, “Molecular recognition of a branched peptide with HIV-1 Rev Response Element (RRE) RNA” (Bioorg Med Chem, 2019) one finds Kd and Activity data, which are given here for eight molecules.

The target in assay [1] is Rev responsive element (RRE) RNA. Description: Binding affinity to HIV-1 rev response element SL-IIB RNA by 2-Aminopurine-based fluorescence spectrophotometric analysis. It is filed as nucleic-acid assay, Human immunodeficiency virus 1.
Assay [2] relates to Rev responsive element (RRE) RNA. Description: Binding affinity to HIV-1 NL4-3 5-32P-labeled rev response element SL-IIB RNA by RNases A and V1 based RNase protection assay. The following applies: Human immunodeficiency virus 1.
For assay [3], the target named is Rev responsive element (RRE) RNA. Description: Binding affinity to HIV-1 rev response element SL-IIB RNA in presence of 10 times RRE DNA by 2-Aminopurine-based fluorescence spectrophotometric analysis. The format is nucleic-acid assay, Human immunodeficiency virus 1. The method, boiled down:
(§1)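 Same 2-AP titration, run with 10-fold excess of unlabeled competitor nucleic acid. Conditions: 0.1 μM refolded 2-AP RRE SL-IIB RNA, peptide 0–20 μM, pH 7.0 phosphate/KCl/MgCl2 buffer, ex 310 / em 372 nm. Kd from Hill fit, at least duplicate, SD.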

Assay [4] shares this target. Description: Binding affinity to HIV-1 rev response element SL-IIB RNA in presence of 10 times no bulge RRE RNA by 2-Aminopurine-based fluorescence spectrophotometric analysis. It is filed as nucleic-acid assay, Human immunodeficiency virus 1. The procedure, abridged: as §1
Assay [5] has the same target. Description: Binding affinity to HIV-1 rev response element SL-IIB RNA in presence of 10 times TAR RNA by 2-Aminopurine-based fluorescence spectrophotometric analysis. It is filed as nucleic-acid assay, Human immunodeficiency virus 1. The procedure, abridged:
as §1

In assay [6] the test system is Rev responsive element (RRE) RNA. Description: Binding affinity to SL1 and SL2 regions of 234 nucleotide long HIV-1 NL4-3 rev response element RNA by SHAPE-MaP technology assay. It is filed as nucleic-acid assay. The following applies: Human immunodeficiency virus 1. The method, boiled down: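 234-nt RRE RNA (5 pmol), renatured then folded at 37 °C for 15 min (70 mM Tris pH 8.0, 180 mM KCl, 8 mM MgCl2, 5% glycerol). Peptide added at 1:1 or 1:10 RNA:peptide for 15 min at 37 °C, then 1M7 for 5 min at 37 °C, with DMSO and denaturing controls. Read by MaP reverse transcription, PCR and sequencing; reactivity compared by nucleotide position.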

Assay [7] shares this test system. Description: Binding affinity to internal loop and upper stem/ apical loop regions of 5-32P-labeled HIV-1 NL4-3 rev response element SL-IIB RNA by RNases A and V1 based RNase protection assay. It is filed as nucleic-acid assay. The following applies: Human immunodeficiency virus 1. The method, boiled down:
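5′-32P-labeled RRE SL-IIB (10 nM) with 200 nM unlabeled RNA, refolded at 95 °C for 3 min and snap-cooled. Incubated with peptide (0–20 μM) on ice for 4 h in 10 mM Tris pH 7, 100 mM KCl, 10 mM MgCl2. Digested on ice with RNase V1 (0.002 U, 10 min) or RNase A (20 ng, 1 h). Cleavage read on 12% denaturing PAGE by autoradiography.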

Molecules are shown by their SMILES. Activity calls are given as the source filed them. The rule behind the calls is not given here.

In turn, `N=C(N)N[C@@H]1C[C@@H](C(=O)N2C[C@H](NC(=N)N)C[C@H]2C(=O)N[C@@H](CCCCNC(=O)c2cnccn2)C(=O)N[C@@H](Cc2ccc(O)cc2)C(N)=O)N(C(=O)[C@H](CCCCNC(=O)[C@H](CCCCNC(=O)c2cnccn2)NC(=O)[C@H]2C[C@@H](NC(=O)[C@@H]3C[C@@H](NC(=N)N)CN3)CN2)NC(=O)[C@H](CCCCNC(=O)c2cnccn2)NC(=O)[C@H]2C[C@@H](NC(=O)[C@@H]3C[C@@H](NC(=N)N)CN3)CN2)C1` returned a Kd in assay [1] of 1300 nM.
In assay [1], `N=C(N)N[C@H]1CN[C@H](C(=O)N2C[C@H](N)C[C@@H]2C(=O)NCCN(CC(=O)NCCCC[C@H](NC(=O)CN(CCNC(=O)[C@H]2C[C@@H](N)CN2C(=O)[C@@H]2C[C@@H](NC(=N)N)CN2)C(=O)Cn2cnc3c(=O)[nH]c(N)nc32)C(=O)NCCN(CC(=O)N[C@@H](CCCCNC(=O)c2cnccn2)C(=O)N[C@@H](CCCCNC(=O)c2ccc(B(O)O)cc2)C(=O)N[C@@H](Cc2ccc(O)cc2)C(N)=O)C(=O)Cn2cnc3c(=O)[nH]c(N)nc32)C(=O)Cn2cnc3c(=O)[nH]c(N)nc32)C1` registered a Kd of 1180 nM.
`N=C(N)N[C@@H]1C[C@@H](C(=O)N2C[C@H](N)C[C@@H]2C(=O)N[C@@H](Cc2ccc(O)cc2)C(N)=O)N(C(=O)[C@H]2C[C@@H](N)CN2C(=O)[C@H](CCCCNC(=O)[C@H]2C[C@@H](N)CN2C(=O)[C@@H]2C[C@@H](NC(=N)N)CN2C(=O)[C@H]2C[C@@H](N)CN2)NC(=O)[C@H]2C[C@@H](N)CN2C(=O)[C@@H]2C[C@@H](NC(=N)N)CN2C(=O)[C@H]2C[C@@H](N)CN2)C1` gave a Kd in assay [1] of 720 nM.
Consider `N=C(N)N[C@@H]1C[C@@H](C(=O)NCCN(CC(=O)N[C@@H](CCCCNC(=O)c2ccc(B(O)O)cc2)C(=O)N[C@@H](Cc2ccc(O)cc2)C(N)=O)C(=O)Cn2cnc3c(=O)[nH]c(N)nc32)N(C(=O)[C@H](CCCCNC(=O)[C@@H]2C[C@@H](NC(=N)N)CN2C(=O)[C@H]2C[C@@H](NC(=O)[C@@H]3C[C@@H](NC(=N)N)CN3)CN2)NC(=O)[C@@H]2C[C@@H](NC(=N)N)CN2C(=O)[C@H]2C[C@@H](NC(=O)[C@@H]3C[C@@H](NC(=N)N)CN3)CN2)C1`, for which the Kd in assay [1] worked out at 630 nM.
Consider `N=C(N)N[C@@H]1C[C@@H](C(=O)N[C@H]2CN[C@@H](C(=O)N[C@@H](Cc3ccc(O)cc3)C(N)=O)C2)N(C(=O)CN(CCNC(=O)[C@H](CCCCNC(=O)[C@@H]2C[C@@H](NC(=N)N)CN2C(=O)[C@H]2C[C@@H](N)CN2C(=O)[C@@H](N)CCCCNC(=O)c2cnccn2)NC(=O)[C@@H]2C[C@@H](NC(=N)N)CN2C(=O)[C@H]2C[C@@H](N)CN2C(=O)[C@@H](N)CCCCNC(=O)c2cnccn2)C(=O)Cn2cnc3c(=O)[nH]c(N)nc32)C1`, for which the affinity in assay [1], expressed as Kd, was 1110 nM.
Consider `N=C(N)N[C@H]1CN[C@H](C(=O)N[C@H]2CN[C@@H](C(=O)N[C@@H](Cc3cccc4ccccc34)C(=O)NCCCC[C@H](NC(=O)[C@H](Cc3cccc4ccccc34)NC(=O)[C@H]3C[C@@H](NC(=O)[C@@H]4C[C@@H](NC(=N)N)CN4)CN3)C(=O)NCCN(CC(=O)NCCN(CC(=O)N[C@@H](Cc3cccc4ccccc34)C(=O)N[C@@H](Cc3ccc(O)cc3)C(N)=O)C(=O)Cn3cnc4c(=O)[nH]c(N)nc43)C(=O)Cn3cnc4c(=O)[nH]c(N)nc43)C2)C1`, for which, in assay [1], binding was characterised by a dissociation constant (Kd) of 660 nM.
Regarding `N=C(N)N[C@@H]1C[C@@H](C(=O)NCCN(CC(=O)N[C@@H](CCCCNC(=O)c2ccc(B(O)O)cc2)C(=O)N[C@@H](Cc2ccc(O)cc2)C(N)=O)C(=O)Cn2cnc3c(=O)[nH]c(N)nc32)N(C(=O)[C@H](CCCCNC(=O)[C@@H]2C[C@@H](NC(=N)N)CN2C(=O)[C@@H]2C[C@@H](NC(=N)N)CN2C(=O)[C@H]2C[C@@H](N)CN2)NC(=O)[C@@H]2C[C@@H](NC(=N)N)CN2C(=O)[C@@H]2C[C@@H](NC(=N)N)CN2C(=O)[C@H]2C[C@@H](N)CN2)C1`, the outcome in assay [2], in assay [6] and in assay [7] was Active. Besides, the dissociation constant Kd in assay [3] was 1480 nM; in assay [4], 1140 nM; in assay [5], 3520 nM; in assay [1] it was 400 to 410 nM.
Molecule `N=C(N)N[C@@H]1C[C@@H](C(=O)NCCCC[C@H](NC(=O)[C@@H]2C[C@@H](NC(=N)N)CN2C(=O)[C@H]2C[C@@H](N)CN2C(=O)[C@@H]2C[C@@H](NC(=N)N)CN2)C(=O)N[C@@H](CCCCNC(=O)c2cnccn2)C(=O)N[C@@H](CCCCNC(=O)c2cnccn2)C(=O)NCCN(CC(=O)N[C@@H](Cc2ccc(O)cc2)C(N)=O)C(=O)Cn2cnc3c(=O)[nH]c(N)nc32)N(C(=O)[C@H]2C[C@@H](N)CN2C(=O)[C@@H]2C[C@@H](NC(=N)N)CN2)C1` came in with a Kd in assay [1] of 1120 nM.
